Data taken from article PMC12671527 (Research in Pharmaceutical Sciences, 2025).
≈ marks a conversion by molar mass, not a printed value.

Legend:
Type in all cases: cell-based
[1] = test system: Acinetobacter baumannii ATCC 1799; assay: Synergistic studies, broth microdilution checkerboard; details: levofloxacin combined with UP5, checkerboard, first no-growth well, triplicate
Method in brief: (§1)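 Checkerboard broth microdilution in Mueller-Hinton broth. Each well held graded concentrations of the peptide and levofloxacin in crossed combination, plus inoculum at 10^6 CFU/mL before mixing. Plates ran 18 h at 37 °C with growth read at OD 570 nm. Combination MICs were determined in triplicate. FIC = sum of combined/alone MIC ratios, with 100 µM used as the denominator when the solo MIC exceeded 100 µM.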

[2] = test system: Enterococcus faecium ATCC 2316; assay: as above; details: levofloxacin combined with UP5, checkerboard, first no-growth well, triplicate
Method in brief: as §1

[3] = test system: Pseudomonas aeruginosa ATCC 3197; assay: MIC and MBC, broth microdilution; details: ATCC3197, 18 h
Method in brief: (§2)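 Broth microdilution per CLSI. Isolates were revived from glycerol stocks, grown overnight in Mueller-Hinton broth and diluted to 10^6 CFU/mL, then mixed with equal volumes of serially diluted test compound, six wells per concentration. Plates ran 18 h at 37 °C with growth read at OD 570 nm; MIC was the lowest inhibiting concentration. MBC: clear wells streaked on agar for 24 h, 99.9% kill. Triplicate experiments. SI = MDCK IC50/MIC.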

[4] = test system: Enterococcus faecium ATCC 2316; assay: MIC and MBC, broth microdilution; details: ATCC2316, 18 h
Method in brief: as §2

[5] = test system: Staphylococcus epidermidis ATCC 700565; assay: Synergistic studies, broth microdilution checkerboard; details: levofloxacin combined with UP5, checkerboard, first no-growth well, triplicate
Method in brief: as §1

[6] = test system: Klebsiella pneumoniae ATCC 2814; assay: MIC and MBC, broth microdilution; details: ATCC2814, 18 h
Method in brief: as §2

[7] = test system: Acinetobacter baumannii ATCC 1799; assay: MIC and MBC, broth microdilution; details: ATCC1799, 18 h
Method in brief: as §2

[8] = test system: Klebsiella pneumoniae ATCC 2814; assay: Synergistic studies, broth microdilution checkerboard; details: levofloxacin combined with UP5, checkerboard, first no-growth well, triplicate
Method in brief: as §1

[9] = test system: Staphylococcus aureus ATCC BAA-44; assay: as above; details: levofloxacin combined with UP5, checkerboard, first no-growth well, triplicate
Method in brief: as §1

[10] = test system: Pseudomonas aeruginosa ATCC 3197; assay: Synergistic studies, broth microdilution checkerboard; details: levofloxacin combined with UP5, checkerboard, first no-growth well, triplicate
[11] = test system: Staphylococcus epidermidis ATCC 700565; assay: MIC and MBC, broth microdilution; details: ATCC700565, 18 h
Method in brief: as §2

C[C@H]1COc2c(N3CCN(C)CC3)c(F)cc3c(=O)c(C(=O)O)cn1c23 [Levofloxacin, levofloxacin]
MIC in combination, Levofloxacin [1]: 12.5 µM
MIC in combination, Levofloxacin [2]: 12.5 µM
MIC [3]: 25 µM (≈ 9.03 µg/mL)
MIC [4]: 50 µM (≈ 18.1 µg/mL)
MIC in combination, Levofloxacin [5]: 6.25 µM
MIC [6]: > 100 µM
MIC [7]: > 100 µM
MIC in combination, Levofloxacin [8]: 25 µM
MIC in combination, Levofloxacin [9]: 12.5 µM
MIC in combination, Levofloxacin [10]: 12.5 µM
MIC [11]: 25 µM (≈ 9.03 µg/mL)
